Converted amounts (≈) assume the structure as drawn.
Assays:
Type in all cases: functional
[1] = tested on: Streptococcus pneumoniae; experiment: Minimum inhibitory concentration against Streptococcus pneumoniae A9585
Summary of the method: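 Broth microdilution following NCCLS recommendations, using Todd Hewitt broth for streptococci; final inoculum approx. 5×10^5 cfu/mL; incubation 35 °C for 18 h in 5% CO₂. MIC read as the lowest drug concentration preventing growth, µg/mL.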

[2] = tested on: Staphylococcus aureus; experiment: Minimum inhibitory concentration against heterogeneously methicillin-resistant Staphylococcus aureus A27218
Summary of the method: (§1)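 Broth microdilution per NCCLS guidance in Mueller-Hinton medium. Final inoculum about 5×10^5 cfu/mL. Plates incubated at 35 °C for 18 h in ambient air. MIC taken as the lowest drug concentration that prevented visible growth.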

[3] = tested on: Staphylococcus aureus; experiment: Minimum inhibitory concentration against Staphylococcus aureus A15090; summary of the method: as §1
[4] = tested on: Enterococcus faecium; experiment: Minimum inhibitory concentration against Enterococcus faecium A24885
Summary of the method: (§2)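 Broth microdilution per NCCLS guidance in Mueller-Hinton medium; final inoculum about 5×10^5 cfu/mL; plates incubated 18 h at 35 °C in ambient air. MIC taken as the lowest drug concentration preventing visible growth, in µg/mL.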

[5] = tested on: Staphylococcus aureus; experiment: Minimum inhibitory concentration against homogeneously methicillin-resistant Staphylococcus aureus A27223; summary of the method: as §1
[6] = tested on: Enterococcus faecalis; experiment: Minimum inhibitory concentration against Enterococcus faecalis A20688; summary of the method: as §2
[7] = tested on: Staphylococcus aureus; experiment: Minimum inhibitory concentration against heterogeneously methicillin-resistant Staphylococcus aureus A27218 in the presence of 50% calf serum
Summary of the method: (§3)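 Broth microdilution per NCCLS guidance in Mueller-Hinton medium supplemented with 50% calf serum. Final inoculum about 5×10^5 cfu/mL. Incubated at 35 °C for 18 h in ambient air. MIC read as the lowest drug concentration that prevented visible growth.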

[8] = tested on: Staphylococcus aureus; experiment: Minimum inhibitory concentration against Staphylococcus aureus A15090 in the presence of 50% calf serum; summary of the method: as §3
[9] = tested on: Staphylococcus aureus; experiment: Minimum inhibitory concentration against homogeneously methicillin-resistant Staphylococcus aureus A27223 in the presence of 50% calf serum; summary of the method: as §3

Row | Structure (SMILES) | MIC [1] | MIC [2] | MIC [3] | MIC [4] | MIC [5] | MIC [6] | MIC [7] | MIC [8] | MIC [9]
1 | CC(=O)NC[C@H]1CN(c2ccc(N3CCCCN3C(C)=O)c(F)c2)C(=O)O1 | 4 µg/mL (≈ 10.6 µM) | 32 µg/mL (≈ 84.6 µM) | 32 µg/mL (≈ 84.6 µM) | 32 µg/mL (≈ 84.6 µM) | 16 µg/mL (≈ 42.3 µM) | 32 µg/mL (≈ 84.6 µM) |  |  | 
2 | CC(=O)NC[C@H]1CN(c2ccc(N3CC(C)=C(C)CO3)cc2)C(=O)O1 | 8 µg/mL (≈ 23.2 µM) | 8 µg/mL (≈ 23.2 µM) | 4 µg/mL (≈ 11.6 µM) | 8 µg/mL (≈ 23.2 µM) | 4 µg/mL (≈ 11.6 µM) | 16 µg/mL (≈ 46.3 µM) |  |  | 
3 | CC(=O)NC[C@H]1CN(c2ccc(NO)cc2)C(=O)O1 | 4 µg/mL (≈ 15.1 µM) | 4 µg/mL (≈ 15.1 µM) | 0.5 µg/mL (≈ 1.88 µM) | 4 µg/mL (≈ 15.1 µM) | 2 µg/mL (≈ 7.54 µM) | 8 µg/mL (≈ 30.2 µM) |  |  | 
4 | CC(=O)NC[C@H]1CN(c2ccc([N+](=O)[O-])c(F)c2)C(=O)O1 | 64 µg/mL (≈ 215 µM) | 128 µg/mL (≈ 431 µM) | > 128 µg/mL | > 128 µg/mL | 128 µg/mL (≈ 431 µM) | > 128 µg/mL |  |  | 
5 | CC(=O)NC[C@H]1CN(c2ccc(N3CCC=N3)c(F)c2)C(=O)O1 | 1 µg/mL (≈ 3.12 µM) | 1 µg/mL (≈ 3.12 µM) | 1 µg/mL (≈ 3.12 µM) | 4 µg/mL (≈ 12.5 µM) | 1 µg/mL (≈ 3.12 µM) | 2 µg/mL (≈ 6.24 µM) | 1 µg/mL | 1 µg/mL | 1 µg/mL
6 | CC(=O)NC[C@H]1CN(c2ccc(N)cc2)C(=O)O1 | 16 µg/mL (≈ 64.2 µM) | 128 µg/mL (≈ 513 µM) | 16 µg/mL (≈ 64.2 µM) | 128 µg/mL (≈ 513 µM) | 64 µg/mL (≈ 257 µM) | 128 µg/mL (≈ 513 µM) |  |  | 
7 | CC(=O)NC[C@H]1CN(c2ccc(N3OC4C=CC3CC4)cc2)C(=O)O1 (stereo not given in full) | 16 µg/mL (≈ 46.6 µM) | 8 µg/mL (≈ 23.3 µM) | 16 µg/mL (≈ 46.6 µM) | 16 µg/mL (≈ 46.6 µM) | 4 µg/mL (≈ 11.6 µM) | 32 µg/mL (≈ 93.2 µM) |  |  | 
8 | CC(=O)NC[C@H]1CN(c2ccc(N3CC=CCO3)cc2)C(=O)O1 | 2 µg/mL (≈ 6.3 µM) | 2 µg/mL (≈ 6.3 µM) | 1 µg/mL (≈ 3.15 µM) | 2 µg/mL (≈ 6.3 µM) | 1 µg/mL (≈ 3.15 µM) | 4 µg/mL (≈ 12.6 µM) | 2 µg/mL | 1 µg/mL | 1 µg/mL
9 | CC(=O)NC[C@H]1CN(c2ccc(N=O)cc2)C(=O)O1 | 1 µg/mL (≈ 3.8 µM) | 2 µg/mL (≈ 7.6 µM) | 2 µg/mL (≈ 7.6 µM) | 2 µg/mL (≈ 7.6 µM) | 1 µg/mL (≈ 3.8 µM) | 4 µg/mL (≈ 15.2 µM) |  |  | 
10 | CC(=O)NC[C@H]1CN(c2ccc(N3CCCN3C(C)=O)c(F)c2)C(=O)O1 | 0.5 µg/mL (≈ 1.37 µM) | 32 µg/mL (≈ 87.8 µM) | 32 µg/mL (≈ 87.8 µM) | 32 µg/mL (≈ 87.8 µM) | 16 µg/mL (≈ 43.9 µM) | 32 µg/mL (≈ 87.8 µM) |  |  | 
11 | CC(=O)NC[C@H]1CN(c2ccc([N+](=O)[O-])cc2)C(=O)O1 | 2 µg/mL (≈ 7.16 µM) | 2 µg/mL (≈ 7.16 µM) | 0.5 µg/mL (≈ 1.79 µM) | 4 µg/mL (≈ 14.3 µM) | 1 µg/mL (≈ 3.58 µM) | 4 µg/mL (≈ 14.3 µM) |  |  | 
12 | CC(=O)NC[C@H]1CN(c2ccc(N3CCN(C(=O)CO)CC3)c(F)c2)C(=O)O1 [EPEREZOLID] | 0.5 µg/mL (≈ 1.27 µM) | 1 µg/mL (≈ 2.54 µM) | 1 µg/mL (≈ 2.54 µM) | 2 µg/mL (≈ 5.07 µM) | 1 µg/mL (≈ 2.54 µM) | 2 µg/mL (≈ 5.07 µM) |  |  | 
13 | CC(=O)NC[C@H]1CN(c2ccc(N3CCOCC3)c(F)c2)C(=O)O1 [LINEZOLID] |  |  | 1 µg/mL (≈ 2.96 µM) | 2 µg/mL (≈ 5.93 µM) |  |  |  |  | 

From ChEMBL document CHEMBL1139591, “Synthesis and antibacterial activity of dihydro-1,2-oxazine and 2-pyrazoline oxazolidinones: novel analogs of linezolid” (2005)
